Test results from ChEMBL document CHEMBL4680268, “Pharmacomodulations of the benzoyl-thiosemicarbazide scaffold reveal antimicrobial agents targeting d-alanyl-d-alanine ligase in bacterio” (Eur J Med Chem, 2020).
≈ marks a conversion by molar mass, not a printed value. Calls of active or inactive are those of the source. The calls are words filed in the database; no cut-off is given here.

Legend:
[1] = system: Enterococcus faecalis; experiment: Inhibition of recombinant Enterococcus faecalis C-terminal His6-tagged DdlB expressed in Escherichia coli LMG194 assessed as residual activity using D-Ala as substrate at 100 uM preincubated with enzyme for 30 mins followed by substrate addition and measured after 20 mins by malachite green based colorimetric analysis relative to control; details: time 50.0 min
In short: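 Purified E. faecalis His-tagged DdlB (20 mg/L) preincubated 30 min at 30 °C with 100 µM compound and 500 µM ATP in 20 mM Tris-HCl pH 7.4, 10 mM MgCl₂, 10 mM KCl, 10% DMSO; 1 mM D-Ala added, 20 min at 30 °C. Phosphate detected with malachite green reagent, A650 after 25 min dark; residual activity versus no-inhibitor control, triplicate.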

[2] = system: Enterococcus faecalis; experiment: Antibacterial activity against Enterococcus faecalis ATCC 29212 assessed as reduction in bacterial growth incubated for 18 to 24 hrs by broth microdilution method; type: functional; details: time 18-24 hrs
[3] = system: Staphylococcus aureus; experiment: Antibacterial activity against Staphylococcus aureus ATCC 25923 assessed as reduction in bacterial growth incubated for 18 to 24 hrs by broth microdilution method; type: functional; details: time 18-24 hrs
[4] = Inhibition of recombinant Enterococcus faecalis C-terminal His6-tagged DdlB expressed in Escherichia coli LMG194 using D-Ala as substrate preincubated with enzyme for 30 mins followed by substrate addition and measured after 20 mins by malachite green based colorimetric analysis
In short: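 DdlB (20 mg/L) malachite green phosphate assay: enzyme, inhibitor and 500 µM ATP preincubated 30 min at 30 °C in Tris-HCl pH 7.4 buffer with MgCl₂, KCl and 10% DMSO, then 1 mM D-Ala for 20 min; A650 read. IC₅₀ from 11 concentrations, also run with 0.01% Triton X-100; mean ± SD of triplicates, n ≥ 2; EC₅₀ given where maximal inhibition stayed below 50%.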

[5] = system: Klebsiella pneumoniae; experiment: Antibacterial activity against Klebsiella pneumoniae ATCC700603 assessed as reduction in bacterial growth incubated for 18 to 24 hrs by broth microdilution method; type: functional, organism-based; details: 700603, time 18-24 hrs
In short: (§1)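 Microdilution in cation-adjusted Mueller-Hinton broth per CLSI; two-fold compound series in CAMHB with 5% DMSO mixed 1:1 with bacterial suspension, giving 10⁶ bacteria/mL inoculum and 2.5% DMSO final. Top concentrations 0.1, 0.4 or 0.8 mM depending on solubility. Incubated 18–24 h at 37 °C; MIC read as lowest concentration preventing visible growth.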

[6] = system: Enterococcus faecalis; experiment: Antibacterial activity against vancomycin resistant Enterococcus faecalis BM4390 harboring VanB mutant with inactive Ddl and constitutive expression of D-Ala-D-Lac assessed as reduction in bacterial growth incubated for 18 to 24 hrs by broth microdilution method; type: functional; details: time 18-24 hrs
In short: (§2)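 Broth microdilution in cation-adjusted Mueller-Hinton broth per CLSI; inoculum 10⁶ bacteria/mL. Two-fold serial dilutions, compound in broth with 5% DMSO mixed 1:1 with bacterial suspension, giving 2.5% DMSO final. Top concentration 0.1, 0.4 or 0.8 mM depending on solubility. Incubated 18–24 h at 37 °C. MIC = lowest concentration preventing visible growth.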

[7] = system: Staphylococcus aureus; experiment: Antibacterial activity against methicillin and linezolid resistant Staphylococcus aureus NRS119 assessed as reduction in bacterial growth incubated for 18 to 24 hrs by broth microdilution method; type: functional; details: time 18-24 hrs; in short: as §2
[8] = system: Pseudomonas aeruginosa; experiment: Antibacterial activity against Pseudomonas aeruginosa PAO1 assessed as reduction in bacterial growth incubated for 18 to 24 hrs by broth microdilution method; type: functional, organism-based; details: time 18-24 hrs; in short: as §1
[9] = system: Enterococcus faecalis; experiment: Antibacterial activity against vancomycin resistant Enterococcus faecalis JH2-2::C1 harboring constitutive expression of Ddl and vanB ligase assessed as reduction in bacterial growth incubated for 18 to 24 hrs by broth microdilution method; type: functional; details: time 18-24 hrs; in short: as §2
[10] = system: Escherichia coli; experiment: Antibacterial activity against Escherichia coli ATCC 25922 assessed as reduction in bacterial growth incubated for 18 to 24 hrs by broth microdilution method; type: functional, organism-based; details: time 18-24 hrs; in short: as §1
[11] = system: Staphylococcus aureus; experiment: Antibacterial activity against hospital-acquired methicillin/ciprofloxacin and moxifloxacin resistant Staphylococcus aureus SA481 assessed as reduction in bacterial growth incubated for 18 to 24 hrs by broth microdilution method; type: functional; details: time 18-24 hrs; in short: as §2
[12] = system: Staphylococcus aureus; experiment: Antibacterial activity against hospital-acquired vancomycin resistant Staphylococcus aureus VRS-1 assessed as reduction in bacterial growth incubated for 18 to 24 hrs by broth microdilution method; type: functional; details: time 18-24 hrs; in short: as §2
[13] = system: Staphylococcus aureus; experiment: Antibacterial activity against community-acquired methicillin and erythromycin resistant Staphylococcus aureus SA325 assessed as reduction in bacterial growth incubated for 18 to 24 hrs by broth microdilution method; type: functional; details: time 18-24 hrs; in short: as §2
[14] = system: Enterococcus faecalis; experiment: Antibacterial activity against vancomycin resistant Enterococcus faecalis BM4575 harboring VanE genotype, constitutive expression of Ddl and VanE D-Ala-D-Ser ligase assessed as reduction in bacterial growth incubated for 18 to 24 hrs by broth microdilution method; type: functional; details: time 18-24 hrs; in short: as §2
[15] = system: Staphylococcus aureus; experiment: Antibacterial activity against methicillin resistant and vancomycin intermediate resistant Staphylococcus aureus MU50 assessed as reduction in bacterial growth incubated for 18 to 24 hrs by broth microdilution method; type: functional; details: time 18-24 hrs; in short: as §2

Structure (SMILES)	Activity [1] [%]	MIC [2] [µM]	MIC [3] [µM]	IC50 [4] [nM]	Activity [5]	MIC [6] [µM]	MIC [7] [µM]	Activity [8]	MIC [9] [µM]	Activity [10]	MIC [11] [µM]	MIC [12] [µM]	MIC [13] [µM]	MIC [14] [µM]	MIC [15] [µM]
Fc1ccc2c(c1F)Oc1ccccc1-c1n[nH]c(=S)n1-2	> 100	> 400	> 400	–	–	–	–	–	–	–	–	–	–	–	–
Oc1ccccc1-c1nnc(S)n1-c1ccccc1	> 100	> 800	> 800	–	–	–	–	–	–	–	–	–	–	–	–
COc1ccc(O)c(-c2n[nH]c(=S)n2-c2ccccc2)c1	> 50	> 800	> 800	133000	–	–	–	–	–	–	–	–	–	–	–
Oc1ccccc1-c1nnc(Nc2ccc(Cl)c(Cl)c2)s1	> 100	> 100	> 100	–	–	–	–	–	–	–	–	–	–	–	–
Oc1ccccc1/N=C(/S)Nc1ccccc1	> 100	> 800	> 800	–	–	–	–	–	–	–	–	–	–	–	–
O=C(NNC(=S)Nc1ccc(F)c(F)c1F)c1ccccc1O	–	200 (≈ 68.3 µg/mL)	200 (≈ 68.3 µg/mL)	640	inactive	> 400	400 (≈ 137 µg/mL)	inactive	> 400	inactive	400 (≈ 137 µg/mL)	400 (≈ 137 µg/mL)	400 (≈ 137 µg/mL)	400 (≈ 137 µg/mL)	400 (≈ 137 µg/mL)
O=C(O)c1cn(C2CC2)c2cc(N3CCNCC3)c(F)cc2c1=O [CIPROFLOXACIN]	–	–	–	–	–	–	–	–	–	–	770 (≈ 255 µg/mL)	–	–	–	–
Sc1nnc(-c2ccccc2)n1-c1ccccc1	> 100	> 400	> 400	–	–	–	–	–	–	–	–	–	–	–	–
O=C(NNC(=S)Nc1ccc(F)c(F)c1)c1ccccc1O	> 50	400 (≈ 129 µg/mL)	400 (≈ 129 µg/mL)	920	inactive	–	–	inactive	–	inactive	–	–	–	–	–
Oc1ccccc1/C=N/NC(=S)Nc1ccccc1	> 50	> 400	> 400	2600	–	–	–	–	–	–	–	–	–	–	–
Nc1ccccc1-c1n[nH]c(=S)n1-c1ccccc1	> 100	> 800	> 800	–	–	–	–	–	–	–	–	–	–	–	–
O=C(NNC(=S)Nc1ccc(F)cc1)c1ccccc1O	–	200 (≈ 61.1 µg/mL)	> 100	890	inactive	> 100	> 100	inactive	> 100	inactive	> 100	> 100	> 100	> 100	> 100
Oc1ccccc1NC(=S)Nc1ccc(Cl)c(Cl)c1	> 100	50 (≈ 15.7 µg/mL)	25 (≈ 7.83 µg/mL)	–	inactive	50 (≈ 15.7 µg/mL)	50 (≈ 15.7 µg/mL)	inactive	50 (≈ 15.7 µg/mL)	inactive	50 (≈ 15.7 µg/mL)	100 (≈ 31.3 µg/mL)	50 (≈ 15.7 µg/mL)	100 (≈ 31.3 µg/mL)	50 (≈ 15.7 µg/mL)
COc1ccccc1-c1n[nH]c(=S)n1-c1ccc(Cl)c(Cl)c1	> 100	> 400	> 400	–	–	–	–	–	–	–	–	–	–	–	–
CN[C@H](CC(C)C)C(=O)N[C@H]1C(=O)N[C@@H](CC(N)=O)C(=O)N[C@H]2C(=O)N[C@H]3C(=O)N[C@H](C(=O)N[C@H](C(=O)O)c4cc(O)cc(O)c4-c4cc3ccc4O)[C@H](O)c3ccc(c(Cl)c3)Oc3cc2cc(c3O[C@@H]2O[C@H](CO)[C@@H](O)[C@H](O)[C@H]2O[C@H]2C[C@](C)(N)[C@H](O)[C@H](C)O2)Oc2ccc(cc2Cl)[C@H]1O [VANCOMYCIN]	–	–	–	–	–	700 (≈ 1010 µg/mL)	0.7 (≈ 1.01 µg/mL)	–	350 (≈ 507 µg/mL)	–	–	> 175	–	–	5 (≈ 7.25 µg/mL)
COc1ccc(O)c(C(=O)NNC(=S)Nc2ccccc2)c1	–	> 100	> 100	630	–	–	–	–	–	–	–	–	–	–	–
Oc1ccccc1-c1n[nH]c(=S)n1-c1ccc(F)c(F)c1	> 100	> 400	> 400	–	–	–	–	–	–	–	–	–	–	–	–
O=C(NNC(=S)Nc1ccccc1)c1ccccc1O	–	> 800	800 (≈ 230 µg/mL)	740	inactive	> 800	> 800	inactive	> 800	inactive	800 (≈ 230 µg/mL)	800 (≈ 230 µg/mL)	800 (≈ 230 µg/mL)	> 800	800 (≈ 230 µg/mL)
Nc1ccccc1C(=O)NNC(=S)Nc1ccccc1	> 100	> 400	> 400	–	–	–	–	–	–	–	–	–	–	–	–
Oc1ccccc1-c1n[nH]c(=S)n1-c1ccc(F)cc1	–	> 800	> 800	60000	–	–	–	–	–	–	–	–	–	–	–
S=c1[nH]nc(-c2ccccc2)n1-c1ccc(Cl)c(Cl)c1	> 100	> 100	> 100	–	–	–	–	–	–	–	–	–	–	–	–
Clc1ccc(Nc2nnc(-c3ccccc3)s2)cc1Cl	> 100	> 100	> 100	–	–	–	–	–	–	–	–	–	–	–	–
O=C(NNC(=S)Nc1ccc(C(F)(F)F)cc1)c1ccccc1O	–	50 (≈ 17.8 µg/mL)	50 (≈ 17.8 µg/mL)	630	inactive	> 100	100 (≈ 35.5 µg/mL)	inactive	100 (≈ 35.5 µg/mL)	inactive	100 (≈ 35.5 µg/mL)	100 (≈ 35.5 µg/mL)	100 (≈ 35.5 µg/mL)	100 (≈ 35.5 µg/mL)	100 (≈ 35.5 µg/mL)
COc1ccccc1C(=O)NNC(=S)Nc1ccc(Cl)c(Cl)c1	> 100	> 100	> 100	–	–	–	–	–	–	–	–	–	–	–	–
CC(=O)NC[C@H]1CN(c2ccc(N3CCOCC3)c(F)c2)C(=O)O1 [LINEZOLID]	–	–	–	–	–	–	190 (≈ 64.1 µg/mL)	–	–	–	–	–	–	–	3 (≈ 1.01 µg/mL)
O=C(NNC(=S)Nc1ccc(Cl)c(Cl)c1)c1ccccc1	> 100	> 100	> 100	–	–	–	–	–	–	–	–	–	–	–	–
